Holding throughout (format): functional
Assay [1] has as its system Mus musculus. In words: Antitumor activity was determined for median survival of mice against P-388 leukemia in mice at a dose of 600 mg/kg. In short, it runs like this:
(§1)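 Male B6D2F1J mice implanted ip with 10⁶ P-388 cells on day 0; test agents given ip on days 1–4 (qd × 4) in sterile saline, or in 10% Tween 80 for the lipophilic thioether. Groups of 5 treated mice, with 10–17 untreated controls per experiment. Mice weighed on days 1 and 7 to give the 7-day weight change in g and %. Survival recorded in days as median and range.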

The subject of assay [2] is Mus musculus. In words: Antitumor activity was determined for average weight on day 1 against P-388 leukemia in mice at a dose 75 of mg/kg. In short, it runs like this:
(§2)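 Male B6D2F1J mice given 10⁶ P-388 cells ip on day 0, then treated ip once daily on days 1-4 (qd × 4), 5 mice per dose group. Compounds dosed in sterile saline, except one lipophilic thioether given in 10% Tween 80. Mice weighed on days 1 and 7; mean weight per mouse on day 1 and 7-day weight change reported in g and as percent.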

Assay [3] concerns Mus musculus. In words: Antitumor activity was determined for survival range of mice against P-388 leukemia in mice at a dose of 85 mg/kg. In short, it runs like this: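 Male B6D2F1J mice, 5 per dose group, implanted ip with 10⁶ P-388 leukemia cells on day 0. Drug given ip daily on days 1-4 (qd × 4) in sterile saline, or in 10% Tween 80 for the butyl thioether. Survival range recorded in days. Untreated control groups had 10-17 animals per experiment. Mice weighed on days 1 and 7.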

Assay [4] concerns Mus musculus. Description: Antitumor activity was determined for average 7-day weight change against P-388 leukemia in mice at a dose of 150 mg/kg. The procedure, abridged:
as §2

Assay [5] concerns Mus musculus. Description: Antitumor activity was determined for average 7-day weight change against P-388 leukemia in mice at a dose of 300 mg/kg. The procedure, abridged:
as §2

For assay [6], the system named is Mus musculus. Description: Percent increase in life span against P-388 leukemia in mice was determined at a dose of 600 mg/kg. As to conditions: P388. In short, it runs like this: (§3)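 Male B6D2F1J mice, 5 per dose group, received 10⁶ P-388 cells ip on day 0. Dosing was ip qd × 4 on days 1-4 in sterile saline, or 10% Tween 80 for the butyl thioether. Median survival times of treated (T) and untreated control (C, 10-17 mice) groups were compared: %ILS = [(T/C) − 1]100. Weights taken on days 1 and 7.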

The subject of assay [7] is Mus musculus. In words: Antitumor activity was determined for median survival of mice against P-388 leukemia in mice at a dose of 300 mg/kg. In short, it runs like this:
as §1

For assay [8], the system named is Mus musculus. Description: Percent increase in life span against P-388 leukemia in mice was determined at a dose of 300 mg/kg. To be noted: P388. In short, it runs like this: as §3
Assay [9] concerns Mus musculus. Description: Percent increase in life span against P-388 leukemia in mice was determined at a dose of 340 mg/kg. To be noted: P388. In short, it runs like this:
as §3

The test system of assay [10] is Mus musculus. Description: Antitumor activity was determined for median survival of mice against P-388 leukemia in mice at a dose of 680 mg/kg. The procedure, abridged:
as §1

Assay [11] relates to Mus musculus. Description: Antitumor activity was determined for average weight on day 1 against P-388 leukemia in mice at a dose 150 of mg/kg. The procedure, abridged:
as §2

Assay [12] relates to Mus musculus. In words: Antitumor activity was determined for 7-day average percent weight change against P-388 leukemia in mice at a dose of 150 mg/kg. The procedure, abridged: as §2
Assay [13] has as its system Mus musculus. In words: Antitumor activity was determined for average weight on day 1 against P-388 leukemia in mice at a dose of 300 mg/kg. In short, it runs like this:
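Male B6D2F1J mice, groups of 5, inoculated ip with 10⁶ P-388 cells on day 0. Drug given ip on days 1-4 (qd × 4) in sterile saline, or in 10% Tween 80 for the poorly water-soluble thioether. Average weight per mouse recorded on day 1, with reweighing on day 7 for percent weight change. Untreated control groups had 10-17 animals per experiment.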

Turning to `CC[C@H]1OC(n2cc(F)c(=O)[nH]c2=O)[C@H](O)[C@@H]1O` (stereo partly drawn), the Survival median in the assay on Mus musculus [1] came out at 18; with Mus musculus [7] it was 17; in the assay on Mus musculus [10] it was 17. Further, the Average weight was 21.8 g mouse-1 in the assay on Mus musculus [2]; 1.8 g mouse-1 in the assay on Mus musculus [4]; 0.6 g mouse-1 in the assay with Mus musculus [5]; 25.8 g mouse-1 in the assay on Mus musculus [11]; 23.2 g mouse-1 in the assay on Mus musculus [13]. This compound also came in with a Survival range in the assay with Mus musculus [3] of 13. Further, the ILS at 600 mg/kg with Mus musculus [6] was determined as 63%. Besides, the ILS at 300 mg/kg in the assay with Mus musculus [8] was 54%. The compound also came in with an ILS at 340 mg/kg in the assay with Mus musculus [9] of 45%. For the same compound, the Weight change in the assay with Mus musculus [12] turned out to be 7%.

The values above are taken from ChEMBL document CHEMBL1122125, “Synthesis and in vivo antitumor activity of potential 5-fluorouracil prodrugs” (1982).
